In ChEMBL document CHEMBL1137786, “Design, synthesis, biological evaluation, and structure-activity relationship (SAR) discussion of dipeptidyl boronate proteasome inhibitors, part I: comprehensive understanding of the SAR of alpha-amino acid boronates” (J Med Chem, 2009) one finds IC50 data, which are given here for 41 compounds.

Assay [1] is described as follows: Inhibition of chymotrypsin-like activity of human 20s proteasome beta 5 subunit assessed as hydrolysis of fluorogenic substrate.
Assay [2] has as its system NCI-H460. Nature of the assay: Cytotoxicity against human H460 cells after 72 hrs by MTT assay. The class given is functional, cell-based. The following applies: NCI-H460, 72 h. In short, it runs like this:
(§1)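 BGC-823, KB, NCI-H460, HepG2 and SW-480 cells were maintained in RPMI 1640 with 10% FBS at 37 °C, 5% CO2. MTT added from a 5 mg/mL solution for 4 h at 37 °C. Formazan dissolved in DMSO after centrifugation, A540 read.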
On the technique in general: Formazan colour is commonly taken as a measure of viable cells.

Assay [3] deals with SW480. Description: Cytotoxicity against human SW480 cells after 72 hrs by MTT assay. The assay is classed as functional, cell-based. To be noted: SW480, 72 h. In outline: as §1
The test system of assay [4] is SK-OV-3. Nature of the assay: Cytotoxicity against human SKOV3 cells after 72 hrs by MTT assay. The following applies: SK-OV-3, 72 h. The class given is functional, cell-based. In outline: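 SKOV-3 cells were cultured in McCoy's 5A with 10% FBS at 37 °C, 5% CO2. MTT added from a 5 mg/mL solution for 4 h at 37 °C. Formazan dissolved in DMSO, absorbance measured at 540 nm.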

The test system of assay [5] is A549. Description: Cytotoxicity against human A549 cells after 72 hrs by MTT assay. The class given is functional, cell-based. To be noted: A549, 72 h. In outline:
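A549 cells were cultured in F12-K with 10% FBS at 37 °C, 5% CO2. MTT from a 5 mg/mL solution added for 4 h at 37 °C. Medium removed after centrifugation, formazan taken up in DMSO, read at 540 nm.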

In assay [6] the test system is HeLa. Nature of the assay: Cytotoxicity against human HeLa cells after 72 hrs by MTT assay. The class given is functional, cell-based. In outline: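 HeLa cells were cultured in EMEM with 10% FBS at 37 °C, 5% CO2. MTT added from a 5 mg/mL solution for 4 h at 37 °C. Plates centrifuged, formazan dissolved in DMSO, A540 read.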
Assay [7] has as its system KB. Description: Cytotoxicity against human KB cells after 72 hrs by MTT assay. The class given is functional, cell-based. In short, it runs like this: as §1
Assay [8] deals with HepG2. Nature of the assay: Cytotoxicity against human HepG2 cells after 72 hrs by MTT assay. The assay is classed as functional, cell-based. The following applies: HepG2, 72 h. In short, it runs like this: as §1
The test system of assay [9] is BGC-823. Nature of the assay: Cytotoxicity against human BGC823 cells after 72 hrs by MTT assay. The following applies: BGC-823, 72 h. The assay is classed as functional, cell-based. In short, it runs like this: as §1
Assay [10] has as its system HL-60. Description: Cytotoxicity against human HL60 cells after 72 hrs by MTT assay. To be noted: HL-60, 72 h. The class given is functional, cell-based. In short, it runs like this: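 HL-60 cells grown in IMDM with 20% FBS at 37 °C, 5% CO2. MTT added from a 5 mg/mL solution for 4 h at 37 °C. Plates centrifuged, medium discarded, formazan dissolved in DMSO, absorbance read at 540 nm.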

Assay [11] deals with U-266. Nature of the assay: Cytotoxicity against human U266 cells after 72 hrs by MTT assay. The following applies: U-266, 72 h. The assay is classed as functional, cell-based. In outline:
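U266 myeloma cells were grown in RPMI 1640 with 15% FBS at 37 °C, 5% CO2. MTT added from a 5 mg/mL solution for 4 h at 37 °C. Plates centrifuged, formazan dissolved in DMSO, absorbance at 540 nm.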

The IC50 is the point on the concentration scale where inhibition reaches its midpoint. For `CC(C)C[C@H](NC(=O)[C@H](Cc1ccc(O)cc1)NC(=O)OC(C)(C)C)B1O[C@@H]2C[C@@H]3C[C@@H](C3(C)C)[C@]2(C)O1`, the IC50 in [1] was determined as 16.4 nM.
Consider `CC(C)C[C@H](NC(=O)[C@H](CC(C)C)NC(=O)c1cccc2c1CCCC2)B1O[C@@H]2C[C@@H]3C[C@@H](C3(C)C)[C@]2(C)O1`, for which the IC50 in assay [1] was determined as 1.15 nM.
As to `CC(C)C[C@H](NC(=O)[C@@H](NC(=O)C1CCCc2ccccc21)C(C)C)B1O[C@@H]2C[C@@H]3C[C@@H](C3(C)C)[C@]2(C)O1` (stereo not given in full), the IC50 in assay [1] was 39 nM.
In the case of `CC1(C)[C@@H]2C[C@H]3OB([C@H](Cc4ccccc4)NC(=O)[C@H](Cc4ccccc4)NC(=O)[C@H]4CCCc5ccccc54)O[C@@]3(C)[C@H]1C2`, in assay [1], the 50% inhibitory concentration (IC50) is 5.24 nM.
`CC(C)C[C@H](NC(=O)[C@H](Cc1cccc2ccccc12)NC(=O)C1CCCc2ccccc21)B1O[C@@H]2C[C@@H]3C[C@@H](C3(C)C)[C@]2(C)O1` (stereo not given in full): in assay [1], the IC50 came to 4.26 nM.
Regarding `CC(C)C[C@H](NC(=O)[C@H](Cc1cccc2ccccc12)NC(=O)c1ccc2ccccc2c1)B1O[C@@H]2C[C@@H]3C[C@@H](C3(C)C)[C@]2(C)O1`, the IC50 in assay [1] was found to be 2.46 nM.
The same measure, in the same setting: next, `CC(C)C[C@H](NC(=O)[C@H](CC(C)C)NC(=O)C1CCCc2ccccc21)B1O[C@@H]2C[C@@H]3C[C@@H](C3(C)C)[C@]2(C)O1` (stereo not given in full): 14.2 nM; `CC(C)C[C@H](NC(=O)[C@H](Cc1c[nH]c2ccccc12)NC(=O)OCc1ccccc1)B1O[C@@H]2C[C@@H]3C[C@@H](C3(C)C)[C@]2(C)O1`: 41.2 nM.
Consider `CC(C)C[C@H](NC(=O)[C@H](Cc1ccc2ccccc2c1)NC(=O)[C@H]1CCCc2ccccc21)B1O[C@@H]2C[C@@H]3C[C@@H](C3(C)C)[C@]2(C)O1`, for which the IC50 in assay [1] turned out to be 6.12 nM.
Still for that read-out and setting: next, `CC(C)C[C@H](NC(=O)[C@H](Cc1ccc2ccccc2c1)NC(=O)C1CCCc2ccccc21)B1OC2C[C@@H]3C[C@@H](C3(C)C)[C@]2(C)O1` (stereo not given in full): 1.16 nM; `CC(C)C[C@H](NC(=O)OC(C)(C)C)C(=O)N[C@@H](Cc1ccccc1)B1O[C@@H]2C[C@@H]3C[C@@H](C3(C)C)[C@]2(C)O1`: 120 nM.
The same measure, in the same setting: next, `CC(=O)N[C@@H](Cc1ccccc1)C(=O)N[C@@H](Cc1ccc(C)cc1)B1O[C@@H]2C[C@@H]3C[C@@H](C3(C)C)[C@]2(C)O1`: 2.73 nM.
In the case of `Cc1ccc(C[C@H](NC(=O)[C@H](Cc2c[nH]c3ccccc23)NC(=O)OCc2ccccc2)B2O[C@@H]3C[C@@H]4C[C@@H](C4(C)C)[C@]3(C)O2)cc1`, in assay [1], the IC50 is 3.34 nM.
In the case of `CC(C)(C)OC(=O)N[C@@H](Cc1ccc(O)cc1)C(=O)N[C@@H](Cc1ccccc1)B1O[C@@H]2C[C@@H]3C[C@@H](C3(C)C)[C@]2(C)O1`, in [1], the half-inhibitory concentration (IC50) was determined as 114 nM.
With `Cc1ccc(C[C@H](NC(=O)[C@H](CC(C)C)NC(=O)OC(C)(C)C)B2O[C@@H]3C[C@@H]4C[C@@H](C4(C)C)[C@]3(C)O2)cc1`, in [1], the IC50 was 471 nM.
The same measure, in the same setting: then `CCC[C@H](NC(=O)[C@H](CC(C)C)NC(=O)OC(C)(C)C)B1O[C@@H]2C[C@@H]3C[C@@H](C3(C)C)[C@]2(C)O1`, with 49.5 nM.
As for `Cc1ccc(C[C@H](NC(=O)[C@H](Cc2ccccc2)NC(=O)[C@H]2CCCc3ccccc32)B2O[C@@H]3C[C@@H]4C[C@@H](C4(C)C)[C@]3(C)O2)cc1`, the half-maximal inhibitory concentration (IC50) in assay [1] turned out to be 6.7 nM.
On to `CC1(C)[C@@H]2C[C@H]3OB([C@H](Cc4ccc(F)cc4)NC(=O)[C@H](Cc4ccccc4)NC(=O)c4cnccn4)O[C@@]3(C)[C@H]1C2`, for which the IC50 in assay [1] is 3.21 nM.
For the compound `CC(C)C[C@@H](NC(=O)[C@H](Cc1ccccc1)NC(=O)c1cnccn1)B(O)O`, in [1], the half-maximal inhibitory concentration (IC50) came to 700 nM.
The same measure, in the same setting: next, `CC(C)C[C@H](NC(=O)[C@H](Cc1ccc2ccccc2c1)NC(=O)C1CCCc2ccccc21)B1O[C@@H]2C[C@@H]3C[C@@H](C3(C)C)[C@]2(C)O1` (stereo not given in full): 7.63 nM.
The same measure, in the same setting: then `CC(C)C[C@H](NC(=O)[C@H](Cc1ccccc1)NC(=O)c1cnccn1)B1O[C@@H]2C[C@@H]3C[C@@H](C3(C)C)[C@]2(C)O1`, with 1.92 nM.
As for `CC(C)C[C@H](NC(=O)[C@H](Cc1ccccc1)NC(=O)c1cccc2c1CCCC2)B1O[C@@H]2C[C@@H]3C[C@@H](C3(C)C)[C@]2(C)O1`, the 50% inhibitory concentration (IC50) in [1] came out at 0.76 nM.
The same measure, in the same setting: then `CC(=O)N[C@@H](Cc1ccccc1)C(=O)N[C@@H](CC(C)C)B1O[C@@H]2C[C@@H]3C[C@@H](C3(C)C)[C@]2(C)O1`, with 2.34 nM; and `CCCC[C@H](NC(=O)[C@H](Cc1ccccc1)NC(C)=O)B1O[C@@H]2C[C@@H]3C[C@@H](C3(C)C)[C@]2(C)O1`, with 8.46 nM.
Same read-out and setting: then `CC(C)C[C@H](NC(=O)[C@H](Cc1cccc2ccccc12)NC(=O)c1cccc2c1CCCC2)B1OC2C[C@@H]3C[C@@H](C3(C)C)[C@]2(C)O1` (stereo not given in full), with 1.34 nM.
Consider `CC(C)C[C@H](NC(=O)[C@@H](NC(=O)c1cccc2c1CCCC2)C(C)C)B1O[C@@H]2C[C@@H]3C[C@@H](C3(C)C)[C@]2(C)O1`, for which the IC50 in [1] worked out at 6.96 nM.
Same read-out and setting: then `CC(C)C[C@@H](NC(=O)[C@H](Cc1ccccc1)NC(=O)C1CCCc2ccccc21)B(O)O` (stereo not given in full), with 2290 nM.
Still for that read-out and setting: next, `Cc1ccc(C[C@H](NC(=O)[C@H](Cc2ccccc2)NC(=O)C2CCc3ccccc3C2)B2O[C@@H]3C[C@@H]4C[C@@H](C4(C)C)[C@]3(C)O2)cc1` (stereo not given in full): 1.16 nM; `Cc1ccc(C[C@H](NC(=O)[C@H](Cc2ccccc2)NC(=O)c2cnccn2)B2O[C@@H]3C[C@@H]4C[C@@H](C4(C)C)[C@]3(C)O2)cc1`: 4.85 nM; `CC1(C)[C@@H]2C[C@H]3OB([C@H](Cc4ccccc4)NC(=O)[C@H](Cc4ccccc4)NC(=O)C4CCc5ccccc5C4)O[C@@]3(C)[C@H]1C2` (stereo not given in full): 3.37 nM.
Turning to `CC(C)C[C@H](NC(=O)[C@H](Cc1c[nH]c2ccccc12)NC(=O)C1CCCc2ccccc21)B1O[C@@H]2C[C@@H]3C[C@@H](C3(C)C)[C@]2(C)O1` (stereo not given in full), the IC50 in assay [1] was found to be 3.67 nM.
On the same count and under the same terms, then `CCCC[C@H](NC(=O)[C@H](Cc1ccccc1)NC(=O)[C@H]1CCCc2ccccc21)B1O[C@@H]2C[C@@H]3C[C@@H](C3(C)C)[C@]2(C)O1`, with 1.92 nM; and `CC(C)C[C@@H](NC(=O)[C@H](Cc1ccccc1)NC(=O)c1cccc2c1CCCC2)B(O)O`, with 9.19 nM.
As for `CC(C)C[C@H](NC(=O)[C@H](Cc1ccccc1)NC(=O)[C@@H]1CCCc2ccccc21)B1O[C@@H]2C[C@@H]3C[C@@H](C3(C)C)[C@]2(C)O1`, the IC50 in assay [1] turned out to be 5.17 nM.
On to `CC(C)C[C@H](NC(=O)[C@H](Cc1ccccc1)NC(=O)c1cnccn1)B(O)O` [BORTEZOMIB], for which the half-inhibitory concentration (IC50) in assay [2] turned out to be 115 nM; in assay [3], 50 nM; in [4], 130 nM; in [5], 255 nM; in assay [6], 92 nM; in assay [7], 59.5 nM. The IC50 in assay [8] was 37.5 nM; in assay [9], 880 nM; in [10], 5.5 nM; in [11], 2.45 nM.
Take `CC(C)C[C@H](NC(=O)[C@H](Cc1ccccc1)NC(=O)[C@H]1CCCc2ccccc21)B1O[C@@H]2C[C@@H]3C[C@@H](C3(C)C)[C@]2(C)O1`: in assay [1], the half-inhibitory concentration (IC50) was found to be 1.12 nM.
The same measure, in the same setting: next, `O=C(N[C@@H](Cc1ccccc1)C(=O)N[C@@H](Cc1ccc(F)cc1)B(O)O)c1cnccn1`: 4.37 nM; `CC(C)C[C@H](NC(=O)[C@H](Cc1ccccc1)NC(=O)C1CCc2ccccc2C1)B1O[C@@H]2C[C@@H]3C[C@@H](C3(C)C)[C@]2(C)O1` (stereo not given in full): 1.46 nM.
The same measure, in the same setting: next, `CC1(C)[C@@H]2C[C@H]3OB([C@H](Cc4ccc(F)cc4)NC(=O)[C@H](Cc4ccccc4)NC(=O)[C@H]4CCCc5ccccc54)O[C@@]3(C)[C@H]1C2`: 1.26 nM.
Same read-out and setting: next, `CC(C)C[C@H](NC(=O)[C@H](Cc1ccccc1)NC(=O)C1CCCc2ccccc21)B1O[C@@H]2C[C@@H]3C[C@@H](C3(C)C)[C@]2(C)O1` (stereo not given in full): 4.18 nM.
For the compound `CCC(C)[C@H](NC(=O)C1CCCc2ccccc21)C(=O)N[C@@H](CC(C)C)B1O[C@@H]2C[C@@H]3C[C@@H](C3(C)C)[C@]2(C)O1` (stereo not given in full), in assay [1], the 50% inhibitory concentration (IC50) was found to be 17.2 nM.
